We go through 21 compounds from ChEMBL document CHEMBL1926528, “Formulating a new basis for the treatment against botulinum neurotoxin intoxication: 3,4-Diaminopyridine prodrug design and characterization” (Bioorg Med Chem, 2011).

In series [1] the target is T1, Butyrylcholinesterase (Equus caballus, UniProt Q9N1N9). The series is described as follows: Inhibition of equine serum BChE using butyrylthiocholine iodide as a substrate by spectrophotometric Ellman's assay. In outline: (§1)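 Ellman method at 37°C in 100 mM sodium phosphate pH 8.0 with 360 µM DTNB. Substrate was 100 µM acetylthiocholine iodide for eel AChE or butyrylthiocholine iodide for equine BChE, each reconstituted in 1% gelatin buffer. Prodrug ranged 500 µM to 2 µM. Reaction started with 0.5 U enzyme; linear rates read at 412 nm. IC50 and Ki came from non-linear regression, with Ki from varied inhibitor and substrate concentrations.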
T1 sequence (Q9N1N9 whole entry): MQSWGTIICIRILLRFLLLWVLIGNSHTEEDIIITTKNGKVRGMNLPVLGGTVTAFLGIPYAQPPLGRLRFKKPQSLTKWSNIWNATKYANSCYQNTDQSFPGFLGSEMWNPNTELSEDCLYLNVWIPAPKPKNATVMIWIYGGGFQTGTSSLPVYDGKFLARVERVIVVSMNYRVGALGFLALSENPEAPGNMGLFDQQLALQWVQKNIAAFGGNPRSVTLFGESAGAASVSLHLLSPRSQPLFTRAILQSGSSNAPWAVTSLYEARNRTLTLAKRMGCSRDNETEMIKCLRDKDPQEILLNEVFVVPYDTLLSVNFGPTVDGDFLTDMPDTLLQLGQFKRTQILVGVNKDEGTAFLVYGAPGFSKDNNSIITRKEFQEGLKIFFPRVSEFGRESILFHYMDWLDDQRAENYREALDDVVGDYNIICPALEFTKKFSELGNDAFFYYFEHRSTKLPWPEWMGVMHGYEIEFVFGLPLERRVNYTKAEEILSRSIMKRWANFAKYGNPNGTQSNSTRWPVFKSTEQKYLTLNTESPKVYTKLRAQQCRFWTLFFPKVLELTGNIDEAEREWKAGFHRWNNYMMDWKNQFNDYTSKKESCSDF
On the technique in general: DTNB colorimetry detects thiols as they appear.

For series [2], the target named is T1, Butyrylcholinesterase. The series is described as follows: Prodrug activation assessed as equine serum BChE-mediated 3,4-diaminopyridine release measured 3 hrs post enzymatic hydrolysis by reverse phase HPLC. The settings on record: horse. In outline:
(§2)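 Prodrug at 500 µM was incubated with 1.0 U eel AChE or equine BChE in 100 mM sodium phosphate pH 8.0 for 3 h at 37°C. Reaction was quenched with glacial acetic acid. Released 3,4-DAP was measured by C18 reverse-phase HPLC (TFA water/acetonitrile gradient, 254 and 320 nm) and quantified from peak area against authentic standards.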

For series [3], the target named is T2, Acetylcholinesterase (Electrophorus electricus, UniProt O42275). As to the kind of experiment: Prodrug activation assessed as Electrophorus electricus Type V-S acetylcholinesterase mediated 3,4-diaminopyridine release measured 3 hrs post enzymatic hydrolysis by reverse phase HPLC. The method in brief: as §2
T2 sequence (O42275 whole entry): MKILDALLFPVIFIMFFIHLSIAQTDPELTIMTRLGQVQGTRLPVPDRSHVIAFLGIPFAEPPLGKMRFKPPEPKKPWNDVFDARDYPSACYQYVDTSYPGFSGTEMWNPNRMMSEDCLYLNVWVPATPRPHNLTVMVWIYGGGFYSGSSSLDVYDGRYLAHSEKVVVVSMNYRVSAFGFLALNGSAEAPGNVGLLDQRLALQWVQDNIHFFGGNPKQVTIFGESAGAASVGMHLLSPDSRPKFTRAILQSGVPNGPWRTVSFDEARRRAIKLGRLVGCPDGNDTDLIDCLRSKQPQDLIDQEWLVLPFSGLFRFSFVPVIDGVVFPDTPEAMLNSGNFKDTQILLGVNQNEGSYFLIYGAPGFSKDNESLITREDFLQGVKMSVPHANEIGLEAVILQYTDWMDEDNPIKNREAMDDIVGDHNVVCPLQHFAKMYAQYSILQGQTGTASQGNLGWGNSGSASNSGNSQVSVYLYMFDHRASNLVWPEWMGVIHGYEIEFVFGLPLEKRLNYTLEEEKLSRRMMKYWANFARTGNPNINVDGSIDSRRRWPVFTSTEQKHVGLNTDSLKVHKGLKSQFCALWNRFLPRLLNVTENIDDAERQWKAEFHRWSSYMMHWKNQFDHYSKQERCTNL
Series [4] concerns the target T2, Acetylcholinesterase. The series is described as follows: Inhibition of Electrophorus electricus Type V-S acetylcholinesterase using […] as substrate by spectrophotometric Ellman's assay. In outline:
as §1

A further series relates to Serum. The series is described as follows: Half life mouse serum by reverse phase HPLC. Type of series: ADME, cell-free. The method in brief:
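15 µl of 10 mM prodrug stock went into 85 µL mouse serum from clotted blood, pre-warmed to 37°C. Samples were taken at 0–120 min and extracted with cold acetonitrile; proteins were removed by centrifugation. Breakdown product 3,4-DAP was followed by reverse-phase HPLC. Half-life was calculated from 1-hour endpoint samples.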

Series [5] can be described thus: Half life in iv dosed mouse. Type of series: ADME, organism-based. The settings on record: in vivo.

With `CC(=O)Oc1ccc(COC(=O)Nc2ccncc2N)cc1`, the IC50 – broadly, the concentration that inhibits the measured activity by half – at Butyrylcholinesterase [1] was found to be 10.6 µM; on Acetylcholinesterase [4], 49.4 µM. Moreover, the results for the inhibition constant (Ki) on Butyrylcholinesterase [1] and on Acetylcholinesterase [4] were 1.6 µM and 10.9 µM, respectively. For the same compound, the Drug metabolism at Butyrylcholinesterase [2] and on Acetylcholinesterase [3] was 0 µM throughout.

Consider `CCC(=O)Oc1ccc(COC(=O)Nc2ccncc2N)cc1`, for which the t1/2 with Serum amounted to 1.2 min. For the same compound, the IC50 on Butyrylcholinesterase [1] worked out at 129 µM; against Acetylcholinesterase [4], 5.2 µM. Besides, the values for the Ki on Butyrylcholinesterase [1] and at Acetylcholinesterase [4] were 25 µM and 5.7 µM, respectively. Moreover, the Drug metabolism turned out to be 82 µM at Butyrylcholinesterase [2] and 145 µM at Acetylcholinesterase [3].

On to `CCCC(=O)Oc1ccc(COC(=O)Nc2ccncc2N)cc1`, for which the values for the IC50 against Butyrylcholinesterase [1] and against Acetylcholinesterase [4] were 111 µM and 48.8 µM, respectively. Moreover, the results for the Ki on Butyrylcholinesterase [1] and on Acetylcholinesterase [4] were 14.4 µM and 12.1 µM, respectively. Also, the Drug metabolism came to 71 µM on Butyrylcholinesterase [2] and 10 µM on Acetylcholinesterase [3].

The compound `CC(C)C(=O)Oc1ccc(COC(=O)Nc2ccncc2N)cc1` displayed a t1/2 in the series with Serum of 1.9 min. For the same compound, the IC50 against Butyrylcholinesterase [1] is 122 µM; on Acetylcholinesterase [4], 8.5 µM. The inhibition constant (Ki) (in general, the dissociation constant of the complex between target and ligand, obtained from inhibition or displacement) at Butyrylcholinesterase [1] was 42 µM; at Acetylcholinesterase [4], 3.9 µM. Moreover, the Drug metabolism at Butyrylcholinesterase [2] came out at 82 µM; on Acetylcholinesterase [3], 105 µM.

Consider `CC(C)CC(=O)Oc1ccc(COC(=O)Nc2ccncc2N)cc1`, for which the values for the IC50 on Butyrylcholinesterase [1] and against Acetylcholinesterase [4] were 87.7 µM and 11.9 µM, respectively. Besides, the Ki was 38.4 µM at Butyrylcholinesterase [1] and 55.4 µM at Acetylcholinesterase [4]. For the same compound, the Drug metabolism amounted to 83 µM at Butyrylcholinesterase [2] and 12 µM on Acetylcholinesterase [3].

Consider `Nc1cnccc1NC(=O)OCc1ccc(OC(=O)C2CCCC2)cc1`, for which the IC50 was 77.5 µM on Butyrylcholinesterase [1] and 11.6 µM on Acetylcholinesterase [4]. The values for the Ki at Butyrylcholinesterase [1] and at Acetylcholinesterase [4] were 37.2 µM and 6.8 µM, respectively. Also, the Drug metabolism on Butyrylcholinesterase [2] was determined as 79 µM; on Acetylcholinesterase [3] it was 34 µM.

On to `Nc1cnccc1NC(=O)OCc1ccc(OC(=O)c2ccccc2)cc1`, for which the IC50 at Butyrylcholinesterase [1] is 392 µM; against Acetylcholinesterase [4] it was 167 µM. In addition, the values for the Drug metabolism at Butyrylcholinesterase [2] and on Acetylcholinesterase [3] were 0 µM and 1 µM, respectively.

`COc1cccc(C(=O)Oc2ccc(COC(=O)Nc3ccncc3N)cc2)c1`: the figures for the IC50 against Butyrylcholinesterase [1] and against Acetylcholinesterase [4] were 61.7 µM and 163 µM, respectively. Besides, the Drug metabolism at Butyrylcholinesterase [2] is 0 µM; at Acetylcholinesterase [3], 2 µM.

With `Nc1cnccc1NC(=O)OCc1ccc(OC(=O)Cc2ccccc2)cc1`, the figures for the half-inhibitory concentration (IC50) at Butyrylcholinesterase [1] and at Acetylcholinesterase [4] were 32.2 µM and 136 µM, respectively. Affinity on Butyrylcholinesterase [1] was put at a Ki of 30.7 µM. In addition, the Drug metabolism at Butyrylcholinesterase [2] and at Acetylcholinesterase [3] was 0 µM throughout.

As to `CC(C)C(=O)OCc1ccccc1COC(=O)Nc1ccncc1N`, the IC50 against Butyrylcholinesterase [1] is over 500 µM; against Acetylcholinesterase [4], 496 µM. Further, the Drug metabolism came to 5 µM on Butyrylcholinesterase [2] and 29 µM on Acetylcholinesterase [3].

`CC(C)C(=O)OCCOC(=O)Nc1ccncc1N`: the IC50 at Butyrylcholinesterase [1] worked out at 61.9 µM; at Acetylcholinesterase [4], 25.9 µM. Besides, the inhibition constant Ki at Butyrylcholinesterase [1] and at Acetylcholinesterase [4] was over 500 µM each time. In addition, the Drug metabolism at Butyrylcholinesterase [2] came to 4 µM; at Acetylcholinesterase [3], 0 µM.

For the compound `COC(=O)Nc1cnccc1N`, the IC50 against Butyrylcholinesterase [1] and at Acetylcholinesterase [4] was over 500 µM throughout. Moreover, the Drug metabolism on Butyrylcholinesterase [2] and at Acetylcholinesterase [3] was 0 µM throughout.

`COC(=O)Nc1ccncc1NC(=O)OC`: the IC50 on Butyrylcholinesterase [1] is 417 µM; against Acetylcholinesterase [4] it was 36.3 µM. The Ki on Butyrylcholinesterase [1] and on Acetylcholinesterase [4] was over 500 µM each time. Also, the Drug metabolism at Butyrylcholinesterase [2] and on Acetylcholinesterase [3] was 0 µM each time.

Turning to `COC(=O)Nc1ccncc1N`, the values for the IC50 against Butyrylcholinesterase [1] and against Acetylcholinesterase [4] were 491 µM and 45.6 µM, respectively. Further, the Drug metabolism on Butyrylcholinesterase [2] and at Acetylcholinesterase [3] was 0 µM throughout.

On to `CC(=O)Nc1ccncc1N`, for which the IC50 at Butyrylcholinesterase [1] is over 500 µM; at Acetylcholinesterase [4], 61.3 µM. Moreover, the Ki on Butyrylcholinesterase [1] amounted to 173 µM; on Acetylcholinesterase [4], 32.5 µM. Moreover, the Drug metabolism at Butyrylcholinesterase [2] and on Acetylcholinesterase [3] was 0 µM throughout.

As to `CC(=O)Nc1ccncc1NC(C)=O`, the concentration for half-maximal inhibition (IC50) turned out to be 404 µM on Butyrylcholinesterase [1] and 34.2 µM at Acetylcholinesterase [4]. For the same compound, the Drug metabolism on Butyrylcholinesterase [2] and at Acetylcholinesterase [3] was 0 µM throughout.

With `Nc1cnccc1NC(=O)c1ccccc1`, the IC50 against Butyrylcholinesterase [1] and on Acetylcholinesterase [4] was over 500 µM in each case. Also, the Drug metabolism at Butyrylcholinesterase [2] and at Acetylcholinesterase [3] was 0 µM throughout.

With `Nc1cnccc1NC(=O)C1CCCC1`, the IC50 on Butyrylcholinesterase [1] and against Acetylcholinesterase [4] was over 500 µM in each case. Further, the Drug metabolism worked out at 8 µM at Butyrylcholinesterase [2] and 4 µM at Acetylcholinesterase [3].

`CC(C)OC(=O)CCC(=O)Nc1ccncc1N`: in the series with Serum, the t1/2 came out at 165 min. In addition, the IC50 against Butyrylcholinesterase [1] is 97.4 µM; against Acetylcholinesterase [4] it was 88.3 µM. Besides, the results for the Ki at Butyrylcholinesterase [1] and on Acetylcholinesterase [4] were 62 µM and 3.2 µM, respectively. Also, the values for the Drug metabolism on Butyrylcholinesterase [2] and at Acetylcholinesterase [3] were 5.8 µM and 3.4 µM, respectively.

On to `Nc1cncc(N)c1N`, for which the half-life (as a rule, the time in which the quantity being followed falls by half) in series [5] is 18.6 min.

`C#CC[n+]1ccc(N)c(N)c1`: the half-life in series [5] is 72 min. Compared with the last compound, the half-life is about 3.9-fold higher.
